High-throughput results (PubChem)
MDM2 E3 inh: MDM2-luciferase reporter signal enhancers, primary screen, MDM2 E3 ligase inhibitor project, cell-based, luminescence, 1536-well; AID 1230, 2008; 210,000 compounds, 0.11% hits; cell-based MDM2 ubiquitination luciferase reporter, 2 h; 0 = plate control, 100 = twice control, blank-subtracted; signal enhancement, % at 5 µM; E3 ubiquitin-protein ligase Mdm2 (Homo sapiens), Q00987;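 active = signal enhancement of 30% or more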;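 note: luminescence tracks abundance of the self-degrading MDM2-luciferase fusion protein; higher signal means inhibition of MDM2 E3 ligase activity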
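Material: stable MDM2–luciferase fusion reporter cells / Quantity: 2000 cells/well / Dosing: single 5 µM compound dose, 0.2% final DMSO / Buffer or medium: DMEM / Schedule: 4 h cell settling then 2 h compound exposure, 37 °C / Detection: luminescence with SteadyLite reagent, 15 min at room temperature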
ROMK primary: ROMK potassium channel modulators, primary screen, cell-based, thallium flux, MLSMR library; B-score at 10 µM; Tet-inducible ROMK, thallium flux fluorescence; actives lie on both sides; ATP-sensitive inward rectifier potassium channel 1 (Homo sapiens), P48048; 130,000 compounds, 2% hits; AID 1918, 2009;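 active = signal ratio slope over the read window, or its plate-corrected B-score, at least 3 SD from the plate mean, either direction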;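 note: B-score of the F/F0 ratio slope over 7 to 12 s after thallium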
m-calpain inh: inhibitors of pig calpain II, primary screen, biochemical, fluorogenic peptide substrate, 1536-well | AID 1236, 2008 | purified calpain II, 30 min | 220,000 compounds, 0.37% hits | inhibition, % at 16 µM;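 active = inhibition above about 50%, limit read from the data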
Cl transport mod: KCC2 cotransporter modulators, thallium flux, primary screen, cell-based, HEK293 KCC2, FluoZin-2 fluorescence, MLSMR; KCC2 cells, thallium flux FluoZin-2 fluorescence; Solute carrier family 12 member 5 (Homo sapiens), Q9H2X9; 190,000 compounds, 2.2% hits; B-score of Tl+ flux slope (higher = more flux/activation; lower = inhibition) at 10 µM;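 active = thallium flux slope and its plate-corrected score both differing from the plate sample mean at a set confidence after two filtering rounds, in either direction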;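 note: slope of fluorescence scaled to starting intensity during 10 to 20 s after thallium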
Arbovirus inh: antivirals against arbovirus infection, primary screen, cell-based, full library, 10K replicate subset. arbovirus infection cell-based antiviral screen. inhibition, % at 10 µM. 200,000 compounds, 0.37% hits; in the data active = inhibition above about 30%
PKD1 inh: inhibitors of human PKD1 kinase, biochemical, fluorescence polarization. Serine/threonine-protein kinase D1 (Homo sapiens), Q15139. PKD1 kinase fluorescence polarization assay. inhibition, % (no concentration beside the values). 200,000 compounds, 0.056% hits. AID 797, 2007; in the data active = inhibition above about 50%
Target sequence (Q15139 whole entry, looked up): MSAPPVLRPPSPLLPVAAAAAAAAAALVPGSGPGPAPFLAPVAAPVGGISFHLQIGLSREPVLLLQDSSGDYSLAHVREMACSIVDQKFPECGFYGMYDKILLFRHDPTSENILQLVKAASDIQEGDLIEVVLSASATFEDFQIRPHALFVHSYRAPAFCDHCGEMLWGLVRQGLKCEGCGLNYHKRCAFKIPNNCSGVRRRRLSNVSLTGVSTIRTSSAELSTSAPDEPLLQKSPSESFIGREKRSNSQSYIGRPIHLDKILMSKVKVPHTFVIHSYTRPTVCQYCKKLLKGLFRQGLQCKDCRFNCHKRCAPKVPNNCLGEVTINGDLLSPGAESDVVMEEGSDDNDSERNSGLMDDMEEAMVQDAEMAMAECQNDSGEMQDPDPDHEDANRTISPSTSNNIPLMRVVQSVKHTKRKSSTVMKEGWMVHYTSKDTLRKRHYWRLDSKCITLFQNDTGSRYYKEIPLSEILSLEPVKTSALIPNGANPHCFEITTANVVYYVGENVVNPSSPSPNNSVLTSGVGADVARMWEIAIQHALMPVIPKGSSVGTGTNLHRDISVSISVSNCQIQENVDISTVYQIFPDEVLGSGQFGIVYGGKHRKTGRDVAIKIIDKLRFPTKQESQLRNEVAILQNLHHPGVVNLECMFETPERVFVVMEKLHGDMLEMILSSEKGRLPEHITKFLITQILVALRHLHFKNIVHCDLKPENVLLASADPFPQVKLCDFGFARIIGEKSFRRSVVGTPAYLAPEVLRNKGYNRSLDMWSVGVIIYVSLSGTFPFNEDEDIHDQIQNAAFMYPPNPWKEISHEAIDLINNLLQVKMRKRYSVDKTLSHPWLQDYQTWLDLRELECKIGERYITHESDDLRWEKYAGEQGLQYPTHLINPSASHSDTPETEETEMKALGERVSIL
KCC2 secondary: KCC2 modulators in sodium-free buffer, confirmation, cell-based, HEK293 KCC2, thallium flux, secondary assay; shares compounds with Cl transport mod; FluoZin2 fluorescence; active compounds read high; normalised thallium flux (F/F0 slope) at 10 µM; 3,700 compounds, 15% hits;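 active = thallium flux slope above the same plate's solvent-only control mean plus 3 SD; inconclusive = the two replicate wells disagree; inactive = no significant difference from solvent-only control wells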
KCC2 bumet counter: thallium flux persisting under bumetanide in KCC2 cells, confirmation, counter-screen for KCC2 modulator project, cell-based, HEK293 KCC2, FluoZin2, secondary assay 3. shares compounds with Cl transport mod. HEK293-KCC2 + bumetanide/ouabain; active compounds read high. normalized thallium flux at 10 µM. 3,700 compounds, 49% hits. AID 1714, 2009;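 active = thallium entry rate above the same plate's blocked-transporter control wells by more than 3 SD; inconclusive = the two repeat wells disagree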;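 note: raw slope of fluorescence over initial fluorescence between 10 and 20 s after thallium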
KCC2 sec2: KCC2 modulators without ouabain present, confirmation, cell-based, HEK293 KCC2, thallium flux, FluoZin2, secondary assay 2; shares compounds with Cl transport mod; thallium flux FluoZin2 fluorescence; actives lie on both sides; F/F0 rise rate, 10–20 s post-thallium; normalized thallium flux at 10 µM; 3,700 compounds, 23% hits; AID 1715, 2009;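 active = thallium flux slope more than 3 SD above or below the plate's solvent-only control mean, mostly below; inconclusive = the two repeat wells disagreed; inactive = no significant shift from solvent-only controls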
HEK293 Tl flux: thallium flux modulation in parental HEK cells, confirmation, counter-screen for KCC2 modulator project, cell-based, counterscreen 1; 3,700 compounds, 46% hits; shares compounds with Cl transport mod; thallium flux rate (normalised fluorescence) at 10 µM; HEK293 parental cells, thallium flux FluoZin2, ouabain; baseline-ratio fluorescence slope, 10–20 s after thallium;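 active = thallium flux rate significantly above the same plate's solvent-only control wells, beyond their mean plus 3 SD; inconclusive = the two replicate wells gave conflicting results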
KCC2 ouabain: KCC2 inhibitors and activators, ouabain retest, confirmation, HEK-KCC2 cells; shares compounds with Cl transport mod; HEK293-KCC2, thallium flux FluoZin2 fluorescence; bidirectional: low = inhibitor, high = activator; raw Tl+ flux slope (below DMSO = inhibition, above = activation) at 10 µM; 3,700 compounds, 48% hits; AID 1717, 2009;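 active = thallium flux slope beyond 3 SD from same-plate DMSO control mean in most replicates, usually higher, sometimes lower; inconclusive = repeat tests gave conflicting results; inactive = no significant difference from controls in most replicates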;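 note: slope of initial-normalized fluorescence between seconds 10 and 20 after thallium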
HEK293 Tl flux2: native HEK Tl+ uptake effects, second counter-screen – HEK cells, counterscreen 2, counter-screen for KCC2 modulator project, confirmation | thallium flux slope at 10 µM | HEK293 parental, thallium flux FluoZin-2 fluorescence slope | 3,700 compounds, 33% hits | shares compounds with Cl transport mod | AID 1718, 2009;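 active = thallium flux slope above the same plate's solvent-control mean plus 3 SD in both duplicate wells; inconclusive = duplicate wells that disagreed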;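 note: run without ouabain in cells lacking the KCC2 cotransporter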
Large screens that a line does not name were inactive (follow-up assays come after a bar, where shown). Rows were chosen to be rich in hits. Some 3.7% of all compounds tested hit in one or more screens of this group.

Cc1ccc(N=Cc2c(C)[nH]n(-c3ccccc3)c2=O)nc1	Cl transport mod 13 (no result: ROMK primary, Arbovirus inh, PKD1 inh) | KCC2 secondary inactive | KCC2 bumet counter 0.02 | KCC2 sec2 inactive | HEK293 Tl flux 0.024 | KCC2 ouabain 0.026 | HEK293 Tl flux2 inactive
Cc1ccc(-n2[nH]c(C)c(C=Nc3ccc(S(=O)(=O)Nc4nccs4)cc3)c2=O)cc1	none (no result: ROMK primary)
CCC(CC)c1nn2c(N)c(/C=C3\C(C)=Nc4ccccc43)c(=O)nc2s1	none (no result: ROMK primary, Arbovirus inh, PKD1 inh)
Cc1ccc(C(C)C)c(OCCNc2nc3c(c(=O)n(C)c(=O)n3C)n2C)c1	none (no result: MDM2 E3 inh, m-calpain inh, Cl transport mod, Arbovirus inh, PKD1 inh)
CCCC(=O)Nc1cccc(-c2nc3cc(C)c(C)cc3o2)c1	none (no result: Cl transport mod) | KCC2 secondary inactive | KCC2 bumet counter inactive | KCC2 sec2 inactive | HEK293 Tl flux inactive | KCC2 ouabain inactive | HEK293 Tl flux2 inactive
CCSC1=C(C#N)C2(CCCCC2)C(C#N)=C(N)N1	Cl transport mod -4.1 (no result: ROMK primary) | KCC2 secondary inactive | KCC2 bumet counter inactive | KCC2 sec2 inactive | HEK293 Tl flux inconclusive | KCC2 ouabain inactive | HEK293 Tl flux2 inactive
CC(=O)c1ccc(-n2nnnc2SCC(=O)Nc2sc(C)c(C)c2C#N)cc1	none
CCOC(=O)C1C(c2ccc(OC)cc2)N(C)OC1(O)C(F)(F)F (stereo unspecified)	none
C=CCn1cnc2scc(-c3ccc(CC)cc3)c2c1=O	Cl transport mod -4.12 | KCC2 secondary inactive | KCC2 bumet counter inactive | KCC2 sec2 inactive | HEK293 Tl flux inactive | KCC2 ouabain inactive | HEK293 Tl flux2 inactive
Cc1cc(CN(C)C(=O)CC2C(=O)NCCN2Cc2c(F)cccc2Cl)on1 (stereo unspecified)	Cl transport mod 7.87 (no result: ROMK primary, Arbovirus inh, PKD1 inh) | KCC2 secondary inactive | KCC2 bumet counter inactive | KCC2 sec2 inactive | HEK293 Tl flux inactive | KCC2 ouabain inactive | HEK293 Tl flux2 inactive
Cc1ccc(S(=O)(=O)NN2C(=O)/C(=C/c3cccs3)SC2=S)cc1	Cl transport mod 27.4 (no result: Arbovirus inh, PKD1 inh) | KCC2 secondary inactive | KCC2 bumet counter 0.0533 | KCC2 sec2 0.0495 | HEK293 Tl flux 0.0453 | KCC2 ouabain 0.0514 | HEK293 Tl flux2 0.0432
CCCCn1c(=N)n(CC(=O)c2ccco2)c2ccccc21	none (no result: ROMK primary)
COc1cc(/C=C/c2ccc3c(Br)cc(Br)c(O)c3n2)ccc1O	Cl transport mod 7.5 (no result: ROMK primary, Arbovirus inh, PKD1 inh) | KCC2 secondary inactive | KCC2 bumet counter 0.013 | KCC2 sec2 inactive | HEK293 Tl flux 0.0091 | KCC2 ouabain inactive | HEK293 Tl flux2 inactive
CCN(CC)CC(O)COc1ccc2c(c1)OCO2 (stereo unspecified)	none
c1ccc(-n2c(-c3ccncc3)nnc2-c2ccco2)cc1	none (no result: ROMK primary, Cl transport mod) | KCC2 secondary inactive | KCC2 bumet counter inactive | KCC2 sec2 inactive | HEK293 Tl flux inactive | KCC2 ouabain inactive | HEK293 Tl flux2 inactive
Cc1sc2ncnc(SCC(=O)Nc3nc(-c4ccc(F)c(F)c4)cs3)c2c1C	Cl transport mod 45 (no result: MDM2 E3 inh) | KCC2 secondary 0.0258 | KCC2 bumet counter 0.0779 | KCC2 sec2 0.0459 | HEK293 Tl flux 0.0398 | KCC2 ouabain 0.0716 | HEK293 Tl flux2 0.0224
CCOC(=O)c1cn(CC)c2cc(N3CCSCC3)c(F)cc2c1=O	Cl transport mod 8.04 | KCC2 secondary inactive | KCC2 bumet counter inactive | KCC2 sec2 inactive | HEK293 Tl flux inactive | KCC2 ouabain inactive | HEK293 Tl flux2 inactive
Cc1ccc(C(=O)NC(=S)N2CCN(c3ccc([N+](=O)[O-])cc3)CC2)cc1	none (no result: ROMK primary)
CCOc1ccccc1NC(=O)C(=O)/C=C(\O)c1cc(OC)ccc1OC	Cl transport mod 5.8 | KCC2 secondary inactive | KCC2 bumet counter 0.026 | KCC2 sec2 inactive | HEK293 Tl flux 0.022 | KCC2 ouabain 0.029 | HEK293 Tl flux2 0.014
CCCN(CCC)C(=O)CC(c1ccccc1)c1ccc(C)cc1O (stereo unspecified)	none
COc1ccc(/C=N/Nc2ncccc2[N+](=O)[O-])c(OC)c1	none
CCC1CCCCN1C(=S)NC(=O)c1cccs1 (stereo unspecified)	Cl transport mod 63 | KCC2 secondary 0.036 | KCC2 bumet counter 0.1 | KCC2 sec2 0.086 | HEK293 Tl flux 0.088 | KCC2 ouabain 0.088 | HEK293 Tl flux2 0.087
CC1CCC/C(=N\NC(=S)NCc2ccccc2)C1 (stereo unspecified)	Cl transport mod 8.05 (no result: ROMK primary) | KCC2 secondary inactive | KCC2 bumet counter 0.0104 | KCC2 sec2 inactive | HEK293 Tl flux inconclusive | KCC2 ouabain inactive | HEK293 Tl flux2 inactive
CC(C)CN(C(=O)C(c1ccccc1)c1ccccc1)c1c(N)n(CC(C)C)c(=O)[nH]c1=O	none
Cc1ccc(S(=O)(=O)NCCc2ccncc2)cc1	none (no result: ROMK primary)
Cc1ccc(Cn2c(SCC(=O)Nc3cc(C)on3)nc3ccccc3c2=O)cc1	none (no result: Cl transport mod) | KCC2 secondary inactive | KCC2 bumet counter inactive | KCC2 sec2 inconclusive | HEK293 Tl flux 0.0162 | KCC2 ouabain 0.0273 | HEK293 Tl flux2 0.019
COc1ccc(OCCNc2cc(N3CCOCC3)ccc2[N+](=O)[O-])cc1	m-calpain inh 93, Cl transport mod -4.7 (no result: ROMK primary) | KCC2 secondary inactive | KCC2 bumet counter inactive | KCC2 sec2 inactive | HEK293 Tl flux inactive | KCC2 ouabain inactive | HEK293 Tl flux2 inactive
COC(=O)c1ccc(C(C(=O)NCc2ccccc2)N(Cc2cccs2)C(=O)c2cnccn2)cc1 (stereo unspecified)	none (no result: ROMK primary, Cl transport mod) | KCC2 secondary inactive | KCC2 bumet counter inactive | KCC2 sec2 inactive | HEK293 Tl flux inactive | KCC2 ouabain inactive | HEK293 Tl flux2 inactive
